FLuc inh counter – firefly luciferase enzyme inhibitors, primary screen, artefact control for luciferase-based inhibitor screens, biochemical, luminescence, ATPLite; 200,000 tested, 1.5% active; inhibition, % at 10 µM; AID 1006, 2008; 10 min; Luciferin 4-monooxygenase (Photinus pyralis), P08659;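 active = inhibition above about 50% when tested at 10 µM, limit read from the data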
Target sequence (P08659 whole entry, looked up): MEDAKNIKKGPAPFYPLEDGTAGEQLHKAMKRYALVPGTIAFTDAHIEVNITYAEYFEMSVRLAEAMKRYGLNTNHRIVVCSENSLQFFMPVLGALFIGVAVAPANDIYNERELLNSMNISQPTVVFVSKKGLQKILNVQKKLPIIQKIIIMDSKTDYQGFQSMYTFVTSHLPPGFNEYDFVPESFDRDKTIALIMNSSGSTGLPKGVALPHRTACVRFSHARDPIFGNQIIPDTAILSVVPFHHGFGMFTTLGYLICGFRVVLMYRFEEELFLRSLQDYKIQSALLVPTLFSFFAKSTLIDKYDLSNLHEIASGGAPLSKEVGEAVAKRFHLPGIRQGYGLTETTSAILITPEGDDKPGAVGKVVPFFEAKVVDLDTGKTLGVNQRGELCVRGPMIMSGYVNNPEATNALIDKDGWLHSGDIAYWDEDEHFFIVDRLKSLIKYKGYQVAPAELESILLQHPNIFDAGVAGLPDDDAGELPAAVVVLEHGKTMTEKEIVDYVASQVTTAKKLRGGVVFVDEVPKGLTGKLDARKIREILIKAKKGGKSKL
Pf gamet viab – late stage P. falciparum gametocyte viability inhibitors, primary screen, ATP luminescence, HTS | P. falciparum stage V gametocytes, 24 h | AID 743093, 2013 | 150,000 tested, 0.065% active | inhibition, % at 10.9 µM;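 active = inhibition above the mean plus 3 SD of compounds within the control limits, set per campaign, cut at about 38% in these data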;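 note: 0% = DMSO wells and 100% = medium only without gametocytes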
NF-kB neuron act – activators of NF-kB expression in neurons, primary screen, cell-based, HTS | human neuronal cells, NF-kB reporter expression; stronger effect = higher value | fold change at 12.5 µM | 190,000 tested, 1.6% active | AID 1239, 2008; in the data active = fold change above about 3.3
APP 5'UTR act – activators of APP 5'UTR luciferase reporter, primary screen, SH-SY5Y cells. SH-SY5Y APP 5'UTR luciferase reporter, luminescence; zero percent = DMSO vehicle wells. activation, % at 2 µM. 190,000 tested, 1% active. AID 1276, 2008;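 active = activation above a set limit, based on mean plus 3 SD of controls, cut at about 140% in these data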
FLuc act counter – FLuc activators, initial screening, artefact control for FLuc-dependent activation tests, biochemical, ATPlite luminescence. 200,000 tested, under 10 active. ATPlite luciferase biochemical, 10 min; 0 = ATP-free wells, 1 = DMSO control. activation factor at 10 µM;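 active = luciferase activation factor, scaled between plate controls, of at least 2 with compound at 10 µM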
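System: cell-free luciferase reagent; medium: PBS as buffer for the ATP substrate; doses: test compounds dosed from 2 mM stocks in 100% DMSO; incubation: 10 min, room temperature; measured by: luminescence from luciferase reaction; read-out: luciferase activation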
STAT1 act – STAT1 signaling activators, primary screen, cell-based, HTS, luciferase reporter. NIH 3T3 STAT1-luciferase reporter, IFN-gamma, luminescence; 100% = IFN-gamma alone, no compound. activation (% of control), % at 5.5 µM. 200,000 tested, 2.6% active. AID 932, 2007;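 active = activation above the screen-wide mean activation plus 3 SD, cut at about 130% in these data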;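 note: raw ratio to IFN-gamma control signal so 100% means no change and 0% no light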
* hit, by the source's call; x = no result given. In the library only some 3.5% were active in any assay of this set; here they are far more common.

SMILES	FLuc inh counter	Pf gamet viab	NF-kB neuron act	APP 5'UTR act	FLuc act counter	STAT1 act
COc1ccc(OC)c(NC(=O)C2C3CC4OC(=O)C2C4C3)c1 (centres undefined)	-10	-31	1.1	3	1.1	98
Cc1cccc(NC(=O)c2cccnc2)c1C	x	-22	x	x	x	x
CC(=O)Nc1cccc(/C(C)=N/NC(=O)c2cccs2)c1	11	-20	1.2	7	0.9	140*
CCC(C)/C(C)=N/NC(=O)c1ccc(CSc2nc3ccccc3s2)cc1 (centres undefined)	-3	-2	1.3	46	1	130*
Cc1cc(NNC(=O)c2cccc(C(F)(F)F)c2)nc2c1c(C)nn2C	x	17	x	x	x	x
O=C(N/N=C/c1ccccc1F)NC1CCCCC1	5	6	2.2	54	1	130*
CC(C)(C)c1ccc(C(=O)Nc2ccccc2Cl)cc1	59*	-9	4.8*	201*	0.4	115
Nc1ccc(N2CCN(c3ccc(Cl)c(Cl)c3)CC2)cc1	-1	0	3.4*	-32	1	101
O=C(c1cc(-c2cccc(O)c2)on1)N1CCOCC1	43	x	3.1	93	0.6	112
S=C(NCC1CCCO1)N1CCN(c2nc(-c3ccc(Cl)cc3)cs2)CC1 (centres undefined)	-5	5	0.6	-20	1	74
Clc1ccc(-n2ncc3c(NCCCn4ccnc4)ncnc32)cc1	5	-7	1.9	-11	1	124
COc1ccc2nc(SCC(=O)/C(C#N)=C(\C)N)[nH]c2c1	26	2	4.1*	121	0.7	141*
Cc1cc(N2CCN(C3CCCCC3)CC2)n2nc(C)nc2n1	-5	x	1.1	44	1.1	91
CCCn1nnc(NC(=O)c2ccc(OC)cc2)n1	13	x	1.7	-1	0.9	126
COc1ccc(C(=O)Nc2nnc(Cc3ccc(OC)c(OC)c3)s2)c(OC)c1	x	13	x	x	x	x
Cc1cc2nc(NCCCO)n(CC(=O)c3cc(C(C)(C)C)c(O)c(C(C)(C)C)c3)c2cc1C	x	3	x	x	x	x
O=C1NCCN(Cc2ccc(Cl)c(F)c2)C1CC(=O)N1CCCCO1 (centres undefined)	2	6	1.3	-2	1	95
CC(=O)c1nc2ccccc2n1CCc1ccccc1	-5	10	0.97	-5	1	92
COc1ccc(/C=N/Nc2c(Cl)cc(Cl)cc2Cl)cc1CN1CCOCC1	-2	1	0.96	-5	1	108
Cc1ccsc1C(=O)NNC(=O)C1CCCCC1C(=O)O (centres undefined)	-3	x	1.4	97	1	129*
CCOc1ccc(S(=O)(=O)N2CCCC2)cc1	-4	40*	1.1	4	1	101
Cc1cc(OCCn2cnc3ccccc3c2=O)ccc1[N+](=O)[O-]	-6	26	1.1	-9	1.1	109
COc1ccc(-c2cnnc(N/N=C/c3ccc(O)c(OC)c3)n2)cc1	81*	x	1.1	-30	0.2	118
CCCCN1C2CCCC1CC(NC(=O)c1ccc(OC)c(OC)c1)C2 (centres undefined)	-3	x	1.4	3	1	100
COc1ccc(-c2nnc(-c3ccc(N)cc3)o2)cc1	68*	22	5.7*	79	0.3	140*
SMILES	FLuc inh counter	Pf gamet viab	NF-kB neuron act	APP 5'UTR act	FLuc act counter	STAT1 act
COc1ccc(NC(=O)N(C)C[C@H]2Oc3ccc(NS(=O)(=O)c4c(C)noc4C)cc3C(=O)N([C@H](C)CO)C[C@@H]2C)cc1	x	23	x	x	x	x
CCC(Sc1nc2ccsc2c(=O)n1-c1ccc(Cl)c(C)c1)C(=O)NCc1ccco1 (centres undefined)	-5	0	0.72	13	1.1	96
COc1ccccc1C(=O)Nc1ccccn1	46	4	2.7	51	0.5	132*
O=C1CC(c2ccccc2)CC(O)=C1C=Nc1ccc(O)cc1 (centres undefined)	12	-14	1.6	-2	0.9	132*
COc1c2c(cc3oc(CO[C@@H]4O[C@H](CO)[C@@H](O)[C@H](O)[C@H]4O)cc(=O)c13)O[C@H](C(C)(C)O)C2	x	11	x	x	x	x
O=C(CSc1nc(C2CCCCC2)nc2ccccc12)N1CCCC1	-6	2	1	13	1.1	93
CC(=O)/C(N=Nc1c(C)n(C)n(-c2ccccc2)c1=O)=C(\C)O	-8	-18	1	-79	1.1	105
CC(=O)c1cc(F)ccc1OCC(=O)N1CCN(c2ccc(F)cc2)CC1	-5	-8	1.2	16	1.1	98
COC(=O)c1sc(NC(=O)c2oc3ccccc3c2C)nc1C	6	x	2.5	27	0.9	144*
O=C(Nc1ccc([N+](=O)[O-])cn1)c1ccc2c(c1)OCO2	-4	6	2.5	74	1	135*
CCN(CC)C(=O)c1ccc2c(c1[N+](=O)[O-])C(=O)c1ccccc1C2=O	-2	x	1.5	59	1	110
O=C(Nc1ccccn1)c1cc2ccccc2o1	95*	x	3.2	86	0.1	59
O=c1cc(-c2ccccc2)nc2nc(-c3ccco3)[nH]n12	72*	4	1.2	11	0.3	91
N#Cc1cccnc1Oc1ccccc1	x	-23	x	x	x	x
Cn1cccc1C(=O)OCc1csc(-c2ccccc2)n1	61*	x	5.8*	150*	0.4	134*
CCOc1cc(Cl)c(NC(C)=O)cc1OCC	-9	19	1.2	4	1.1	94
Cc1ccc(OCc2nc3ccccc3[nH]2)cc1	88*	11	1.1	164*	0.1	147*
CC(=O)NCc1ccc(C(=O)CCl)cc1	-5	14	1.2	-1	1.1	93
C/C(=N\NC(=O)OC(C)(C)C)c1ccccc1Br	3	-11	2.1	20	1	132*
Nc1ccc2nc(-c3ccc(N)c(Cl)c3)[nH]c2c1	52*	x	1.4	59	0.5	132*
COc1ccc(C(=O)Nc2cccc(C)c2)cc1	77*	-3	6*	142*	0.2	138*
C(=N\Nc1nc2ccccc2[nH]1)/c1ccc2ncccc2c1	x	-2	x	x	x	x
Cn1c(CCc2ccc(N)cc2)nc2ccccc21	55*	-12	2.6	131	0.5	128
O=C(Cc1cccs1)N/N=C/C(Cl)=C/c1ccccc1	-3	x	1.1	65	1	147*
c1ccc(-c2ncc(-c3ccn[nH]3)s2)cc1	66*	-8	7.3*	230*	0.3	120
CC(=O)c1cccc(Nc2nc(=O)c3cccnc3s2)c1	-6	x	3.4*	-13	1.1	103
Cc1cccc(C(=O)NC(=S)NNC(=O)c2cccs2)c1	4	x	0.92	0	1	106
CC(=O)c1cc2c(cc1NC(=O)Nc1cccc(Cl)c1)OCCO2	-5	-6	0.83	4	1	106
COc1cccc(C(=O)Nc2nc3ccccc3[nH]2)c1	91*	x	2.5	150*	0.1	60

Screening results: PubChem BioAssay, several laboratories
